From ChEMBL document CHEMBL1150813, “Triterpene saponins from Vietnamese ginseng (Panax vietnamensis) and their hepatocytoprotective activity” (J Nat Prod, 2001)

How the values were obtained:
Assay type in all cases: functional
Hepatocyte [1] = assay: Hepatoprotective activity in mouse hepatocytes assessed protection against D-galactosamine/TNFalpha-induced cell death at 100 uM administered before 30 mins of TNFalpha challenge measured after 18 hrs
Summary of the method: (§1)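 Primary mouse hepatocytes, isolated by collagenase perfusion, were cultured in William's E medium with 10% calf serum, dexamethasone and insulin at 1.5×10^4 cells/well. TNF-α (100 ng/mL) was added 30 min later. Viability was read by MTT after 18 h. Values are mean ± SD, n = 4 (normal and control n = 8), with Student's t-test versus control.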

Hepatocyte [2] = assay: Hepatoprotective activity in mouse hepatocytes assessed inhibition of D-galactosamine/TNFalpha-induced cell death dosed administered before 30 mins of TNFalpha challenge measured after 18 hrs; summary of the method: as §1
Hepatocyte [3] = assay: Hepatoprotective activity in mouse hepatocytes assessed protection against D-galactosamine/TNFalpha-induced cell death at 50 uM administered before 30 mins of TNFalpha challenge measured after 18 hrs; summary of the method: as §1
Hepatocyte [4] = assay: Hepatoprotective activity in mouse hepatocytes assessed inhibition of D-galactosamine/TNFalpha-induced cell death at 200 uM administered before 30 mins of TNFalpha challenge measured after 18 hrs; summary of the method: as §1
Hepatocyte [5] = assay: Hepatoprotective activity against D-galactosamine/TNFalpha-induced cell death in mouse hepatocytes assessed cell survival rate at 200 uM administered before 30 mins of TNFalpha challenge measured after 18 hrs by MTT assay; summary of the method: as §1
Hepatocyte [6] = assay: Hepatoprotective activity against D-galactosamine/TNFalpha-induced cell death in mouse hepatocytes assessed cell survival rate at 50 uM administered before 30 mins of TNFalpha challenge measured after 18 hrs by MTT assay; summary of the method: as §1
Hepatocyte [7] = assay: Hepatoprotective activity in mouse hepatocytes assessed inhibition of D-galactosamine/TNFalpha-induced cell death at 100 uM administered before 30 mins of TNFalpha challenge measured after 18 hrs; summary of the method: as §1
Hepatocyte [8] = assay: Hepatoprotective activity in mouse hepatocytes assessed inhibition of D-galactosamine/TNFalpha-induced cell death at 50 uM administered before 30 mins of TNFalpha challenge measured after 18 hrs; summary of the method: as §1
Hepatocyte [9] = assay: Hepatoprotective activity against D-galactosamine/TNFalpha-induced cell death in mouse hepatocytes assessed cell survival rate at 100 uM administered before 30 mins of TNFalpha challenge measured after 18 hrs by MTT assay; summary of the method: as §1
Hepatocyte [10] = assay: Hepatoprotective activity in mouse hepatocytes assessed protection against D-galactosamine/TNFalpha-induced cell death at 200 uM administered before 30 mins of TNFalpha challenge measured after 18 hrs; summary of the method: as §1
Hepatocyte [11] = assay: Hepatoprotective activity in mouse hepatocytes assessed protection against D-galactosamine/TNFalpha-induced cell death at 25 uM administered before 30 mins of TNFalpha challenge measured after 18 hrs; summary of the method: as §1
Hepatocyte [12] = assay: Hepatoprotective activity in mouse hepatocytes assessed inhibition of D-galactosamine/TNFalpha-induced cell death at 25 uM administered before 30 mins of TNFalpha challenge measured after 18 hrs; summary of the method: as §1
Hepatocyte [13] = assay: Hepatoprotective activity in mouse hepatocytes assessed protection against D-galactosamine/TNFalpha-induced cell death at 12.5 uM administered before 30 mins of TNFalpha challenge measured after 18 hrs; summary of the method: as §1
Hepatocyte [14] = assay: Hepatoprotective activity against D-galactosamine/TNFalpha-induced cell death in mouse hepatocytes assessed cell survival rate at 25 uM administered before 30 mins of TNFalpha challenge measured after 18 hrs by MTT assay; summary of the method: as §1
Hepatocyte [15] = assay: Hepatoprotective activity in mouse hepatocytes assessed inhibition of D-galactosamine/TNFalpha-induced cell death at 12.5 uM administered before 30 mins of TNFalpha challenge measured after 18 hrs; summary of the method: as §1
Hepatocyte [16] = assay: Hepatoprotective activity against D-galactosamine/TNFalpha-induced cell death in mouse hepatocytes assessed cell survival rate at 12.5 uM administered before 30 mins of TNFalpha challenge measured after 18 hrs by MTT assay; summary of the method: as §1

Compound	Activity (Hepatocyte [1]) [%]	IC50 (Hepatocyte [2]) [µM]	Activity (Hepatocyte [3]) [%]	inhibition (INH) (Hepatocyte [4]) [%]	Survival (Hepatocyte [5]) [%]	Survival (Hepatocyte [6]) [%]	inhibition (INH) (Hepatocyte [7]) [%]	inhibition (INH) (Hepatocyte [8]) [%]	Survival (Hepatocyte [9]) [%]	Activity (Hepatocyte [10]) [%]	Activity (Hepatocyte [11]) [%]	inhibition (INH) (Hepatocyte [12]) [%]	Activity (Hepatocyte [13]) [%]	Survival (Hepatocyte [14]) [%]	inhibition (INH) (Hepatocyte [15]) [%]	Survival (Hepatocyte [16]) [%]
CC(C)=CCC[C@](C)(O)[C@H]1CC[C@]2(C)[C@@H]1[C@H](O)C[C@@H]1[C@@]3(C)CC[C@H](O)C(C)(C)[C@@H]3[C@@H](O[C@@H]3O[C@H](CO)[C@@H](O)[C@H](O)[C@H]3O)C[C@]12C [GINSENOSIDE RH1]	15.6	105	11.7	80.5	54	38.1	36.6	27.4	40.8	34.3	–	–	–	–	–	–
CC(C)=CC/C=C(\C)[C@H]1CC[C@]2(C)[C@@H]1[C@H](O)C[C@@H]1[C@@]3(C)CC[C@H](O)C(C)(C)[C@@H]3[C@@H](O[C@@H]3O[C@H](CO)[C@@H](O)[C@H](O)[C@H]3O)C[C@]12C [GINSENOSIDE RH4]	24.8	97	8	67.1	50	34	50.6	13.7	45	35.1	–	–	–	–	–	–
CC1(C)[C@@H](O[C@H]2O[C@H](C(=O)O)[C@@H](O)[C@H](O)[C@H]2O[C@@H]2O[C@H](C(=O)O)[C@@H](O)[C@H](O)[C@H]2O)CC[C@]2(C)[C@H]3C(=O)C=C4[C@@H]5C[C@@](C)(C(=O)O)CC[C@]5(C)CC[C@@]4(C)[C@]3(C)CC[C@@H]12 [GLYCYRRHIZIN]	4.8	> 200	1	20.3	36.2	33	11.1	11	33.4	8.7	–	–	–	–	–	–
CC(C)(O)[C@@H]1CC[C@@](C)([C@H]2CC[C@]3(C)[C@@H]2[C@H](O)C[C@@H]2[C@@]4(C)CC[C@H](O)C(C)(C)[C@@H]4[C@@H](O[C@@H]4O[C@H](CO)[C@@H](O)[C@H](O)[C@H]4O[C@@H]4OC[C@@H](O)[C@H](O)[C@H]4O)C[C@]23C)O1 [MAJONOSIDE R2]	19.3	82.4	16	83.3	54.8	41.1	55.2	37.5	46.4	35.5	–	–	–	–	–	–
CC(C)(O)[C@@H]1CC[C@@](C)([C@H]2CC[C@]3(C)[C@@H]2[C@H](O)C[C@@H]2[C@@]4(C)CC[C@H](O)C(C)(C)[C@@H]4[C@@H](O)C[C@]23C)O1 [PROTOPANAXATRIOL OXIDE II]	22.2	74	17.9	209.9	92.6	40.2	51.7	34.5	45.3	92.2	–	–	–	–	–	–
COc1cc(C2Oc3cc([C@H]4Oc5cc(O)cc(O)c5C(=O)[C@@H]4O)ccc3OC2CO)ccc1O (stereo partly drawn) [SILIBININ]	–	14	64.3	–	–	75	–	149.7	–	–	42.8	99.7	17.3	60	43.4	43.1
CC(=O)OC[C@H]1O[C@@H](O[C@H]2C[C@]3(C)[C@H](C[C@@H](O)[C@@H]4[C@@H]([C@]5(C)CC[C@@H](C(C)(C)O)O5)CC[C@]43C)[C@@]3(C)CC[C@H](O)C(C)(C)[C@H]23)[C@H](O[C@@H]2O[C@H](C)[C@@H](O)[C@H](O)[C@@H]2O)[C@@H](O)[C@@H]1O [VINA-GINSENOSIDE R1]	71.5	47	29	–	–	45.6	89.8	51.7	57	–	–	–	–	33.1	–	–
